Assay results as given in ChEMBL document CHEMBL4373643, “Synthesis and biological evaluation of structurally diverse α-conformationally restricted chalcones and related analogues” (Medchemcomm, 2019).

Assays:
NCI-H460 = assay: Cytotoxicity against human NCI-H460 cells assessed as reduction in cell viability incubated for 48 hrs by SRB assay; assay type: functional; conditions: NCI-H460, 48 h
How it was run: (§1)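 Cells from ATCC, plated at 7000–8000 cells/well in DMEM with 5% FBS and 1% gentamicin and left 24 h at 37 °C, 5% CO2. Compounds from a 10 mg mL–1 DMSO stock were serially diluted and added for 48 h. Cells were fixed with TCA (10% final), stained with SRB, and the dye solubilized in 10 mM Tris. A540 was normalized to A630, and GI50 was taken as 50% reduction in net protein increase.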

DU-145 = assay: Cytotoxicity against human DU145 cells assessed as reduction in cell viability incubated for 48 hrs by SRB assay; assay type: functional; conditions: DU-145, 48 h; how it was run: as §1
SK-OV-3 = assay: Cytotoxicity against human SKOV3 cells assessed as reduction in cell viability incubated for 48 hrs by SRB assay; assay type: functional; conditions: SK-OV-3, 48 h; how it was run: as §1
Tubulin = assay: Inhibition of tubulin polymerization (unknown origin) incubated for 10 mins by spectrophotometry; assay type: protein-complex assay, Homo sapiens
HUVEC = assay: Cytotoxicity against HUVEC assessed as reduction in cell viability incubated for 48 hrs by SRB assay; assay type: cell-based; conditions: human
How it was run: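 HUVECs were grown in M200 with VEGF kit supplements in collagen I coated flasks, then plated at 9000 cells/well and given 48 h to attach. Compounds were added as 10-fold serial dilutions in M200 with LSGS kit, 1% gentamicin and 1% amphotericin B. Growth was read by SRB assay, and GI50 was taken as the concentration inhibiting growth by 50%.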

Tubulin (Homo sapiens) = Tubulin (Homo sapiens) (UniProt P68371+Q9H4B7+P0DPH7+P68366+Q13509+Q71U36+P04350+Q3ZCM7+P07437+P68363+Q9BQE3+Q6PEY2+Q13885+Q9BVA1+Q9BUF5); assay: Inhibition of [3H]colchicine binding to tubulin (unknown origin) at 5 uM incubated for 10 mins by scintillation counting method relative to control; assay type: protein-complex assay
[1] = Selectivity index, ratio of GI50 for HUVEC to GI50 for human NCI-H460 cells; assay type: toxicity; conditions: HUVEC versus NCI-H460 cells, read-out: RatioGI50
[2] = Selectivity index, ratio of GI50 for HUVEC to GI50 for human DU145 cells; assay type: toxicity; conditions: HUVEC versus DU145 cells, read-out: RatioGI50
[3] = Selectivity index, ratio of GI50 for HUVEC to GI50 for human SKOV3 cells; assay type: toxicity; conditions: HUVEC versus SKOV3 cells, read-out: RatioGI50

## COc1cc(Cc2ccc3c(Br)c(OC)ccc3c2O)cc(OC)c1OC
NCI-H460
  GI50: 5.92 µM
DU-145
  GI50: 6.17 µM
SK-OV-3
  GI50: 18.3 µM

## COc1ccc2c(c1O)CCC(=C\c1cc(OC)c(OC)c(OC)c1)/C2=N\O
Tubulin
  IC50: > 20 µM
NCI-H460
  GI50: 22.8 µM
DU-145
  GI50: 23.9 µM
SK-OV-3
  GI50: 38.2 µM

## COc1ccc2c(c1Br)CC/C(=C\c1cc(OC)c(OC)c(OC)c1)C2=O
Tubulin
  IC50: > 20 µM
NCI-H460
  GI50: 22.6 µM
DU-145
  GI50: 27.6 µM
SK-OV-3
  GI50: 29.6 µM

## COc1ccc2c(c1Br)CC[C@H]1[C@H](c3cc(OC)c(OC)c(OC)c3)[C@@H]21
Tubulin
  IC50: > 20 µM
NCI-H460
  GI50: 59.2 µM
DU-145
  GI50: 61.5 µM
SK-OV-3
  GI50: 108 µM

## CC(=O)O[C@H]1C(=O)[C@@]2(C)[C@H]([C@H](OC(=O)c3ccccc3)[C@]3(O)C[C@H](OC(=O)[C@H](O)[C@@H](NC(=O)c4ccccc4)c4ccccc4)C(C)=C1C3(C)C)[C@]1(OC(C)=O)CO[C@@H]1C[C@@H]2O [PACLITAXEL]
NCI-H460
  GI50: 0.00165 µM
DU-145
  GI50: 0.00152 µM
SK-OV-3
  GI50: 0.00136 µM

## COc1ccc(/C=C\c2cc(OC)c(OC)c(OC)c2)cc1O [COMBRETASTATIN A4]
NCI-H460
  GI50: 0.005 µM
DU-145
  GI50: 0.00602 µM
SK-OV-3
  GI50: 0.00506 µM

## COc1cccc2c1C(=O)c1c(O)c3c(c(O)c1C2=O)C[C@@](O)(C(=O)CO)C[C@@H]3O[C@H]1C[C@H](N)[C@H](O)[C@H](C)O1 [DOXORUBICIN]
NCI-H460
  GI50: 0.0547 µM
DU-145
  GI50: 0.108 µM
SK-OV-3
  GI50: 0.0875 µM

## COc1ccc2c(c1O)CC/C(=C\c1cc(OC)c(OC)c(OC)c1)C2=O
Tubulin
  IC50: > 20 µM
NCI-H460
  GI50: 6.44 µM
DU-145
  GI50: 5.49 µM
SK-OV-3
  GI50: 6.29 µM
HUVEC
  Activity: Toxic

## COc1ccc2c(O)c(Cc3cc(OC)c(OC)c(OC)c3)ccc2c1
Tubulin
  IC50: 17 µM
NCI-H460
  GI50: 13.4 µM
DU-145
  GI50: 8.84 µM
SK-OV-3
  GI50: 7.5 µM
HUVEC
  Activity: Toxic

## COc1ccc2c(c1Br)CCC(=C\c1cc(OC)c(OC)c(OC)c1)/C2=N\O
Tubulin
  IC50: > 20 µM
NCI-H460
  GI50: 47 µM
DU-145
  GI50: 50.1 µM
SK-OV-3
  GI50: 80.1 µM

## COc1cc(Cc2ccc3c(N)c(OC)ccc3c2O)cc(OC)c1OC
NCI-H460
  GI50: 65.2 µM
DU-145
  GI50: 49.7 µM
SK-OV-3
  GI50: 16.4 µM

## COc1ccc2c(c1O)CCC/C(=C\c1cc(OC)c(OC)c(OC)c1)C2=O
Tubulin
  IC50: > 20 µM
Tubulin (Homo sapiens)
  inhibition: 14%
NCI-H460
  GI50: 0.635 µM
DU-145
  GI50: 0.456 µM
SK-OV-3
  GI50: 0.941 µM
HUVEC
  Activity: Non-Toxic
[1]
  selectivity ratio: 10
[2]
  selectivity ratio: 10
[3]
  selectivity ratio: 10

## COc1cc(/C=C2\CCCc3c(ccc(OC)c3[N+](=O)[O-])C2=O)cc(OC)c1OC
Tubulin
  IC50: > 20 µM
NCI-H460
  GI50: 5.96 µM
DU-145
  GI50: 5.94 µM
SK-OV-3
  GI50: 16.1 µM

## COc1ccc2c(c1N)CC/C(=C\c1cc(OC)c(OC)c(OC)c1)C2=O
Tubulin
  IC50: > 20 µM
NCI-H460
  GI50: 46.4 µM
DU-145
  GI50: 32.4 µM
SK-OV-3
  GI50: > 135 µM
HUVEC
  Activity: Toxic

## COc1ccc2c(c1N)CCC/C(=C\c1cc(OC)c(OC)c(OC)c1)C2=O
Tubulin
  IC50: > 20 µM
Tubulin (Homo sapiens)
  inhibition: 0.34%
NCI-H460
  GI50: 0.733 µM
DU-145
  GI50: 0.237 µM
SK-OV-3
  GI50: 0.936 µM
HUVEC
  Activity: Non-Toxic
[1]
  selectivity ratio: 100
[2]
  selectivity ratio: 100
[3]
  selectivity ratio: 100

## COc1ccc2c(c1Br)CCC/C(=C\c1cc(OC)c(OC)c(OC)c1)C2=O
Tubulin
  IC50: > 20 µM
NCI-H460
  GI50: 4.44 µM
DU-145
  GI50: 9.91 µM
SK-OV-3
  GI50: 8.5 µM

## COc1ccc2c(c1)CC/C(=C\c1cc(OC)c(OC)c(OC)c1)C2=O
Tubulin
  IC50: > 20 µM
NCI-H460
  GI50: 22.4 µM
DU-145
  GI50: 22.6 µM
SK-OV-3
  GI50: 40.3 µM

## COc1ccc2c(c1)CCC/C(=C\c1cc(OC)c(OC)c(OC)c1)C2=O
Tubulin
  IC50: > 20 µM
NCI-H460
  GI50: 6.57 µM
DU-145
  GI50: 9.71 µM
SK-OV-3
  GI50: 12 µM

## COc1cc(Cc2ccc3c(O)c(OC)ccc3c2O)cc(OC)c1OC
NCI-H460
  GI50: 24.4 µM
DU-145
  GI50: 23.4 µM
SK-OV-3
  GI50: 21.9 µM

## COc1cc(/C=C2\CCc3c(ccc(OC)c3[N+](=O)[O-])C2=O)cc(OC)c1OC
Tubulin
  IC50: > 20 µM
NCI-H460
  GI50: 36.3 µM
DU-145
  GI50: 37.6 µM
SK-OV-3
  GI50: 23.5 µM

## COc1ccc2c(c1)CC[C@H]1[C@H](c3cc(OC)c(OC)c(OC)c3)[C@@H]21
Tubulin
  IC50: > 20 µM
NCI-H460
  GI50: 38.8 µM
DU-145
  GI50: 41.1 µM
SK-OV-3
  GI50: 54.5 µM

## COc1cc(Cc2ccc3c([N+](=O)[O-])c(OC)ccc3c2O)cc(OC)c1OC
NCI-H460
  GI50: 22.9 µM
DU-145
  GI50: 18.6 µM
SK-OV-3
  GI50: 21 µM

## COc1ccc2c(c1C#N)CC/C(=C\c1cc(OC)c(OC)c(OC)c1)C2=O
Tubulin
  IC50: > 20 µM
NCI-H460
  GI50: 44.4 µM
DU-145
  GI50: 57.2 µM
SK-OV-3
  GI50: 33.3 µM
